Laboratory results taken from ChEMBL document CHEMBL1124046, “2-Methyl-1,3-dioxaazaspiro[4.5]decanes as novel muscarinic cholinergic agonists” (J Med Chem, 1988).

Assays:
[1] = target: T1, Muscarinic acetylcholine receptor (Rattus norvegicus) (UniProt P08482+P08483+P08485+P08911+P10980); assay: Percent inhibition of [3H]N-methylscopolamine (NMS) binding to Muscarinic acetylcholine receptor in rat cortex at a concentration of >100 uM
In short: (§1)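 Rat cortical membranes (male Sprague-Dawley, 250-300 g). Test compound at a single stated concentration; percent inhibition of specific binding is reported. [3H]-N-methylscopolamine (0.1 nM) in 20 mM HEPES Krebs' buffer pH 7.4, 60 min at 30 °C; [3H]oxotremorine-M (3.0 nM) in 20 mM HEPES buffer pH 7.4, 40 min at 30 °C. Ended by filtration.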

[2] = target: T1, Muscarinic acetylcholine receptor (Rattus norvegicus); assay: Percent inhibition of [3H]oxotremorine-M binding to Muscarinic acetylcholine receptor in rat cortex at a concentration of >10 uM; in short: as §1
[3] = Ratio of NMS/oxo-M apparent binding affinities (Kapp)
In short: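 Two rat cortical membrane binding assays, each in triplicate with at least four concentrations, Kapp corrected for radioligand occupancy. [3H]N-methylscopolamine (0.1 nM) run in 20 mM HEPES Krebs' buffer pH 7.4, 60 min at 30 °C. [3H]oxotremorine-M (3.0 nM) run in 20 mM HEPES pH 7.4, 40 min at 30 °C. Ratio taken as NMS Kapp over oxo-M Kapp.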

[4] = target: T1, Muscarinic acetylcholine receptor (Rattus norvegicus); assay: Apparent binding affinity at Muscarinic acetylcholine receptor by displacing [3H]oxotremorine-M in rat cortex; assay type: tissue-based
In short: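 Membranes from male Sprague-Dawley rat (250-300 g) cortex in 20 mM HEPES buffer pH 7.4; displacement of 3.0 nM [3H]oxotremorine-M, 40 min at 30 °C, ended by filtration onto polyethylenimine-presoaked GF/C filters. Triplicates, at least four concentrations per curve; apparent affinity constant corrected for radioligand occupancy, in µM, geometric mean of n experiments.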

[5] = target: T1, Muscarinic acetylcholine receptor (Rattus norvegicus); details: Cortex
[6] = target: T1, Muscarinic acetylcholine receptor (Rattus norvegicus); details: Cortex; remark: listed apart in the source
[7] = target: T1, Muscarinic acetylcholine receptor (Rattus norvegicus); assay: Apparent binding affinity at Muscarinic acetylcholine receptor by displacing [3H]oxotremorine-M in rat cortex at a concentration of >10 uM; assay type: tissue-based
In short: (§2)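 Membranes from cortex of male Sprague-Dawley rats (250-300 g). Displacement curves with 0.1 nM [3H]-N-methylscopolamine in 20 mM HEPES Krebs' buffer pH 7.4, 60 min at 30 °C; or with 3.0 nM [3H]oxotremorine-M in 20 mM HEPES buffer pH 7.4, 40 min at 30 °C. Filtration read-out. Triplicates, at least four concentrations. Kapp corrected for radioligand occupancy; geometric mean of n experiments.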

[8] = target: T1, Muscarinic acetylcholine receptor (Rattus norvegicus); assay: Apparent binding affinity at Muscarinic acetylcholine receptor, by displacing [3H]N-methylscopolamine (NMS) in rat cortex at a concentration of >100 uM; assay type: tissue-based; in short: as §2
[9] = target: T1, Muscarinic acetylcholine receptor (Rattus norvegicus); details: Cortex; remark: listed apart in the source
[10] = target: T1, Muscarinic acetylcholine receptor (Rattus norvegicus); details: Cortex; remark: listed apart in the source
[11] = target: T1, Muscarinic acetylcholine receptor (Rattus norvegicus); details: Cortex; remark: listed apart in the source

Ratio [3]	K app [4]	K app [5]	Structure (SMILES)	inhibition [1]	inhibition [2]	also measured
130	0.04 µM	–	CCN1C(=O)CC2(CCN(C)CC2)C1=O	–	–	K app [6]: 5 µM
470	–	–	CC1OCC2(CCNCC2)O1 (stereo not drawn)	–	–	K app [9]: 0.092 µM; K app [10]: 43 µM
24	0.22 µM	5.3 µM	CCC1OCC2(CCN(C)CC2)O1 (stereo not drawn)	–	–	–

More lines, now with the values behind:

Structure (SMILES)	Ratio [3]	K app [4]	K app [5]	inhibition [1]	inhibition [2]	also measured
CC1OCC2(CCCN(C)C2)O1 (stereo in doubt; 4a)	–	–	–	24%	4%	–
C[C@H]1OCC2(CN3CCC2CC3)O1 (stereo partly drawn)	140	0.035 µM	4.9 µM	–	–	–
CC1OCC2(CCCNC2)O1 (stereo not drawn)	–	–	–	29%	25%	inhibition [7]: 13%; inhibition [8]: 20%
CC1OCC2(CCCN(C)C2)O1 (stereo in doubt; 4b)	–	–	–	19%	10%	–
C[N+](C)(C)CCOC(N)=O	4100	–	24 µM	–	–	K app [11]: 0.0058 µM
